Experimental data taken from ChEMBL document CHEMBL1158625, “Design of 1-piperazinyl-4-arylphthalazines as potent Smoothened antagonists” (Bioorg Med Chem Lett, 2010).
The source made the active and inactive calls. No cut-off for these calls is given here.

Columns and labels:
[1] = biological target: Protein smoothened (Mus musculus, UniProt P56726); assay: Inhibition of mouse SMO expressed in NIH-3T3 cells; assay type: cell-based, NIH3T3
[2] = biological target: CYP2D6 (Homo sapiens, UniProt P10635); assay: Inhibition of human CYP2D6 at 3 uM by HPLC-MS; assay type: ADME
[3] = Metabolic stability in human liver microsome assessed as compound turnover after 30 mins; assay type: ADME; details: liver microsomes, read-out: Stability
Outline: (§1)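 Pooled human or rat liver microsomes (0.25 mg/mL), 37 °C, phosphate buffer pH 7.4, test compound 1 µM; NADPH 1 mM final; quenched at 0 or 30 min with organic solvent; unchanged parent by reversed-phase LC-MS/MS; percent turnover from peak area at 30 versus 0 min.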

[4] = Metabolic stability in rat liver microsome assessed as compound turnover after 30 mins; assay type: ADME; details: liver microsomes, read-out: Stability; outline: as §1
[5] = biological target: CYP3A4 (Homo sapiens, UniProt P08684); assay: Inhibition of human CYP3A4 at 3 uM by HPLC-MS; assay type: ADME
[6] = Clearance in cynomolgus monkey at 0.5 mg/kg, iv; assay type: ADME, organism-based, Macaca fascicularis; design: dose 0.5 mg/kg, route intravenous; details: in vivo
[7] = Volume of distribution at steady state in cynomolgus monkey at 0.5 mg/kg, iv; assay type: ADME, organism-based, Macaca fascicularis; design: dose 0.5 mg/kg, route intravenous; details: in vivo, read-out: Vdss
[8] = Half life in cynomolgus monkey at 0.5 mg/kg, iv; assay type: ADME, organism-based, Macaca fascicularis; design: dose 0.5 mg/kg, route intravenous; details: in vivo
[9] = Oral bioavailability in cynomolgus monkey at 2 mg/kg; assay type: ADME, organism-based, Macaca fascicularis; details: in vivo
[10] = Volume of distribution at steady state in mouse at 1 mg/kg, iv; assay type: ADME, organism-based; design: dose 1 mg/kg, route intravenous; details: in vivo, read-out: Vdss
[11] = Half life in mouse at 1 mg/kg, iv; assay type: ADME, organism-based; design: dose 1 mg/kg, route intravenous; details: in vivo
[12] = Oral bioavailability in mouse at 2 mg/kg; assay type: ADME, organism-based; details: in vivo
[13] = Clearance in dog at 0.5 mg/kg, iv; assay type: ADME, organism-based, Canis lupus familiaris; design: dose 0.5 mg/kg, route intravenous; details: in vivo
[14] = Volume of distribution at steady state in dog at 0.5 mg/kg, iv; assay type: ADME, organism-based, Canis lupus familiaris; design: dose 0.5 mg/kg, route intravenous; details: in vivo, read-out: Vdss
[15] = Half life in dog at 0.5 mg/kg, iv; assay type: ADME, organism-based, Canis lupus familiaris; design: dose 0.5 mg/kg, route intravenous; details: in vivo
[16] = Oral bioavailability in dog at 2 mg/kg; assay type: ADME, organism-based, Canis lupus familiaris; details: in vivo
[17] = Clearance in rat at 0.5 mg/kg, iv; assay type: ADME, organism-based; design: dose 0.5 mg/kg, route intravenous; details: in vivo
[18] = Volume of distribution at steady state in rat at 0.5 mg/kg, iv; assay type: ADME, organism-based; design: dose 0.5 mg/kg, route intravenous; details: in vivo, read-out: Vdss
[19] = Half life in rat at 0.5 mg/kg, iv; assay type: ADME, organism-based; design: dose 0.5 mg/kg, route intravenous; details: in vivo
[20] = Oral bioavailability in rat at 2 mg/kg; assay type: ADME, organism-based; details: in vivo
[21] = Clearance in mouse at 1 mg/kg, iv; assay type: ADME, organism-based; design: dose 1 mg/kg, route intravenous; details: in vivo
[22] = species: Mus musculus; assay: Reduction in Gli1 mRNA expression in mouse skin after 6 hrs of treatment by RT-PCR; assay type: functional, organism-based
Outline: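 Mouse hind flanks depilated with wax; five days later single oral dose 2, 20 or 100 mg/kg; skin harvested after 6 h; Gli1 RNA by quantitative real-time PCR normalized to RGS (Pitx2) RNA; four mice per group, two samples each; Dunnett's method; plasma levels also measured.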

[23] = tested on: Medulloblastoma cell; assay: Antitumor activity against mouse Ptch+/- p53-/- medulloblastoma cells xenografted Harlan nu/nu mouse at 10 mg/kg, po qd administered after 8 days tumor implantation measured after 15 days; assay type: functional, organism-based; design: dose 10 mg/kg
Outline: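 Tumors from p53-/- Ptch+/- crossbred mice transplanted into immunocompromised mice; after 8 days animals randomized to compound 10 mg/kg QD oral or vehicle; tumor volume followed, reduction assessed day 15 versus treatment onset day 8; ten mice per group; Dunnett's method.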

Sequence of CYP3A4 (P08684 whole entry): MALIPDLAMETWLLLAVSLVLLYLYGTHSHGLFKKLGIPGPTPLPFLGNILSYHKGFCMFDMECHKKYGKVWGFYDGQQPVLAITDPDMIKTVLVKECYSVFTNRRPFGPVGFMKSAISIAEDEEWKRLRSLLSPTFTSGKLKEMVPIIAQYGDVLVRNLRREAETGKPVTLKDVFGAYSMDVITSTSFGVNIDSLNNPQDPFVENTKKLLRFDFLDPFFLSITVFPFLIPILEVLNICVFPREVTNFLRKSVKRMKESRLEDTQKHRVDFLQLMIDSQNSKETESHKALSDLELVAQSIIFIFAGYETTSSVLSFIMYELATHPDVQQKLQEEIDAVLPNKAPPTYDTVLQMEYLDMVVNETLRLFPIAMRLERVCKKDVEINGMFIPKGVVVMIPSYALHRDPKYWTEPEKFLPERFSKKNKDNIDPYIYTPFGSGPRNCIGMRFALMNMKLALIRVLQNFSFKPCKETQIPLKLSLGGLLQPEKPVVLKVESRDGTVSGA
Sequence of CYP2D6 (P10635 whole entry): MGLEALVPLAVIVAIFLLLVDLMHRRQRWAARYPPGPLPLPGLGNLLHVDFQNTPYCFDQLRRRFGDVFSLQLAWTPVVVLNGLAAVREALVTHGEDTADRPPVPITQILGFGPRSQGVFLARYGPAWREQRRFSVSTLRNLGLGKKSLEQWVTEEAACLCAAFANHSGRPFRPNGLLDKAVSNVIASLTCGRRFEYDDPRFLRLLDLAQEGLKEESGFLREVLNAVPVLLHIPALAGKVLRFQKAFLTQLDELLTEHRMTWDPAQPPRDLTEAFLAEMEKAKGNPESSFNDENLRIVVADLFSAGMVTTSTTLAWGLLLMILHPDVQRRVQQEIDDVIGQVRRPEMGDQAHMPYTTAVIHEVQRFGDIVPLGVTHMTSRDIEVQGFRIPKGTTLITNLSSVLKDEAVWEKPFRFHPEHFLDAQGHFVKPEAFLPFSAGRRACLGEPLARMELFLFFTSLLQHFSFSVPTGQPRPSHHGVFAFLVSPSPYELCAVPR
Sequence of Protein smoothened (P56726 whole entry): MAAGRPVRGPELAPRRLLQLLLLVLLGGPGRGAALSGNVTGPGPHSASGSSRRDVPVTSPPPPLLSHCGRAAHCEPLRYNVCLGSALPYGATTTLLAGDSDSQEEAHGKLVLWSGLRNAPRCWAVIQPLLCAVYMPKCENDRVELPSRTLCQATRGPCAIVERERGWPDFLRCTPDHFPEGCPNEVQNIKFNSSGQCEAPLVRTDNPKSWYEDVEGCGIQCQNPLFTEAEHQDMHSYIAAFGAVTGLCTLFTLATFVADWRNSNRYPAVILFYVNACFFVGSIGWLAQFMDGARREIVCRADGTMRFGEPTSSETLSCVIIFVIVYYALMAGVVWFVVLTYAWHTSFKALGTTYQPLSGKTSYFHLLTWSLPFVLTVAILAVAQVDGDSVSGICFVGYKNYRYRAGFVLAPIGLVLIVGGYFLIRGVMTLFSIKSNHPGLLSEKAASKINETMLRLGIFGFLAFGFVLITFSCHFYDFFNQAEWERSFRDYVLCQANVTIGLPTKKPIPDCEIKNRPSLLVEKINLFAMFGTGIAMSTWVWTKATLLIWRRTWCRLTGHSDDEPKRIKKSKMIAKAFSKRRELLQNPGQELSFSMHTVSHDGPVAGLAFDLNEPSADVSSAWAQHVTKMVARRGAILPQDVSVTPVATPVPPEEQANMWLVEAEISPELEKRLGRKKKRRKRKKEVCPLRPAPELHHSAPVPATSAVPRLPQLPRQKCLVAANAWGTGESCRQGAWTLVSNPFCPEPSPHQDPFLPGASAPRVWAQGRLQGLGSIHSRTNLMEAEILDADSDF

Row | SMILES | inhibition at 3 µM [2] [%] | metabolised at 0.5 h [3] [%] | metabolised at 0.5 h [4] [%] | inhibition at 3 µM [5] [%] | also measured
1 | O=C(c1cccs1)N1CCN(c2nnc(-c3ccccc3)c3ccccc23)CC1 | – | – | – | – | IC50 [1]: 22 nM
2 | C[C@@H]1CN(C(=O)c2ccccc2)CCN1c1nnc(-c2ccc(N(C)C)cc2)c2ccccc12 | 26 | 59 | 82 | 90 | –
3 | C[C@@H]1CN(c2nnc(-c3ccccc3)c3ccccc23)CCN1C(=O)c1ccccc1 | < 10 | 17 | 21 | < 10 | –
4 | C[C@H]1CN(c2nnc(-c3ccccc3)c3ccccc23)CCN1C(=O)c1ccccc1 | 11 | < 10 | 21 | < 10 | –
5 | C[C@@H]1CN(C(=O)c2ccccc2)CCN1c1nnc(-c2ccc(C3CC3)cc2)c2ccccc12 | < 10 | 34 | 21 | 31 | –
6 | CC(=O)N1CCN(c2nnc(-c3ccccc3)c3ccccc23)CC1 | 29 | 10 | 10 | – | –
7 | C[C@H]1CN(c2nnc(-c3ccccn3)c3ccccc23)CCN1C(=O)c1ccccc1 | < 10 | < 10 | < 10 | < 10 | –
8 | C[C@H]1CN(c2nnc(-c3ncco3)c3ccccc23)CCN1C(=O)c1ccccc1 | 27 | 10 | 23 | < 10 | –
9 | O=C(c1ccccc1)N1CCN(c2nnc(-c3ccccc3Cl)c3ccccc23)CC1 | < 10 | 62 | 15 | < 10 | –
10 | COc1cccc(-c2nnc(N3CCN(C(=O)c4ccccc4)CC3)c3ccccc23)c1 | 19 | 43 | 33 | < 10 | –
11 | C[C@@H]1CN(C(=O)c2ccccc2)CCN1c1nnc(-c2ccc(Cl)cc2)c2ccccc12 | 60 | 38 | 12 | < 10 | –
12 | Cc1ccc(-c2nnc(N3CCN(C(=O)c4ccccc4)C[C@H]3C)c3ccccc23)cc1 | < 10 | 56 | 55 | < 10 | –
13 | O=C(c1ccccc1)N1CCN(c2nnc(-c3ccc(Cl)cc3)c3ccccc23)CC1 | 24 | 20 | 10 | 16 | –
14 | O=C(c1ccccc1)N1CCN(c2nnc(-c3ccc(Cl)c(Cl)c3)c3ccccc23)CC1 | – | 31 | 10 | < 10 | –
15 | C[C@H]1CN(c2nnc(N3CC=CC=N3)c3ccccc23)CCN1C(=O)c1ccccc1 | 15 | < 10 | < 10 | < 10 | –
16 | COc1ccc(-c2nnc(N3CCN(C(=O)c4ccccc4)CC3)c3ccccc23)cc1 | 19 | 27 | 22 | < 10 | –
17 | C[C@H]1CN(c2nnc(-c3cccnc3)c3ccccc23)CCN1C(=O)c1ccccc1 | < 10 | 10 | 12 | 12 | –
18 | C[C@@H]1CN(C(=O)c2ccccc2)CCN1c1nnc(-c2ccc(C#N)cc2)c2ccccc12 | < 10 | < 10 | < 10 | 12 | –

Row | SMILES | inhibition at 3 µM [2] [%] | metabolised at 0.5 h [3] [%] | metabolised at 0.5 h [4] [%] | inhibition at 3 µM [5] [%] | also measured
19 | C[C@H]1CN(c2nnc(-c3ccc(Cl)cc3)c3ccccc23)CCN1C(=O)c1ccccc1 | 43 | < 10 | < 10 | 40 | –
20 | C[C@H]1CN(c2nnc(-c3ccc(F)cc3)c3ccccc23)CCN1C(=O)c1ccccc1 | 18 | 10 | 15 | 20 | –
21 | C[C@@H]1CN(C(=O)c2ccccc2)CCN1c1nnc(-c2ccccc2)c2ccccc12 | 47 | 44 | 39 | < 10 | –
22 | N#Cc1cccc(-c2nnc(N3CCN(C(=O)c4ccccc4)CC3)c3ccccc23)c1 | 18 | 10 | 10 | < 10 | –
23 | C[C@@H]1CN(C(=O)c2ccccc2)CCN1c1nnc(-c2ccc(C(C)(C)C)cc2)c2ccccc12 | 10 | 89 | 94 | 25 | –
24 | CC(C)c1ccc(-c2nnc(N3CCN(C(=O)c4ccccc4)C[C@H]3C)c3ccccc23)cc1 | 20 | 41 | 73 | 14 | –
25 | O=C(c1nccs1)N1CCN(c2nnc(-c3ccccc3)c3ccccc23)CC1 | 89 | 48 | 25 | < 10 | –
26 | O=C(c1ccco1)N1CCN(c2nnc(-c3ccccc3)c3ccccc23)CC1 | 48 | 43 | 32 | < 10 | –
27 | C[C@H]1CN(c2nnc(-c3ccncc3)c3ccccc23)CCN1C(=O)c1ccccc1 | 52 | 10 | 25 | 58 | –
28 | C[C@@H]1CN(C(=O)c2ccccc2)CCN1c1nnc(-c2ccc(CO)cc2)c2ccccc12 | < 10 | 14 | 13 | 15 | –
29 | Cc1ccc(-c2nnc(N3CCN(C(=O)c4ccccc4)CC3)c3ccccc23)cc1 | < 10 | 45 | 72 | < 10 | –
30 | C[C@@H]1CN(C(=O)c2ccccc2)CCN1c1nnc(-c2ccc(C(F)(F)F)cc2)c2ccccc12 | 15 | 13 | 11 | < 10 | clearance [6]: 8.83 mL/min/kg; Vd [7]: 2.52 L/kg; half-life [8]: 258 min; bioavailability [9]: 31%; Vd [10]: 1.4 L/kg; half-life [11]: 204 min; bioavailability [12]: 65%; clearance [13]: 3.33 mL/min/kg; Vd [14]: 2.96 L/kg; half-life [15]: 600 min; bioavailability [16]: 60%; clearance [17]: 6.83 mL/min/kg; Vd [18]: 5.07 L/kg; half-life [19]: 570 min; bioavailability [20]: 39%; clearance [21]: 5 mL/min/kg; Activity [22]: Dose-dependent effect; Activity [23]: Active
31 | C[C@H]1CN(C(=O)c2ccccc2)CCN1c1nnc(-c2ccccc2)c2ccccc12 | – | < 10 | 23 | – | –
32 | C[C@H]1CN(c2nnc(-c3ccc(C(F)(F)F)cc3)c3ccccc23)CCN1C(=O)c1ccccc1 | < 10 | < 10 | < 10 | 49 | –
33 | Cc1ccccc1-c1nnc(N2CCN(C(=O)c3ccccc3)CC2)c2ccccc12 | 24 | 90 | 40 | < 10 | –
34 | Cc1ccc(-c2nnc(N3CCN(C(=O)c4ccccc4)[C@@H](C)C3)c3ccccc23)cc1 | 10 | 38 | 43 | 13 | –
35 | O=C(c1ccccc1)N1CCN(c2nnc(-c3ccccc3)c3ccccc23)CC1 | 11 | 19 | 12 | < 10 | –
36 | O=C(c1ccccc1)N1CCN(c2nnc(-c3ccc(F)cc3)c3ccccc23)CC1 | 29 | 17 | 10 | < 10 | –
